Laboratory results as given in ChEMBL document CHEMBL1130123, “Optimization of 3-(1H-indazol-3-ylmethyl)-1,5-benzodiazepines as potent, orally active CCK-A agonists” (J Med Chem, 1997).

How the values were obtained:
[1] = organism: Cavia porcellus; assay: In vitro functional agonist activity in the isolated guinea pig gall bladder, concentration at which 50% of the maximal contraction observed was reported.; conditions: read-out: ED50 (the source's name)
[2] = target: T1, Gastrin/cholecystokinin type B receptor (Homo sapiens, UniProt P32239); assay: In vitro for binding affinity against human cholecystokinin type B receptor.
T1 sequence (P32239 whole entry): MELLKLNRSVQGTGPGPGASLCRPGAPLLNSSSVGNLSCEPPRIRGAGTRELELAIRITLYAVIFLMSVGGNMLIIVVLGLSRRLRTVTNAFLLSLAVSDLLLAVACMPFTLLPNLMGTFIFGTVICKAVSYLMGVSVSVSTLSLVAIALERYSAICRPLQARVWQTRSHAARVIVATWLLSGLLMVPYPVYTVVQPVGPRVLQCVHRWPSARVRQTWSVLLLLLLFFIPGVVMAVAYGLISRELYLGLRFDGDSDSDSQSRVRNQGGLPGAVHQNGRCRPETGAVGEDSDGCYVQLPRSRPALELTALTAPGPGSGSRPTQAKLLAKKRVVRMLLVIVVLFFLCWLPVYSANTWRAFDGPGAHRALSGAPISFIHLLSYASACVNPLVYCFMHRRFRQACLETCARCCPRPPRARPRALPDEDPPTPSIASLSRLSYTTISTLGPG

[3] = organism: Cavia porcellus; assay: In vitro functional efficacy relative to CCK-8 in inducing contraction of the isolated guinea pig gallbladder (GPGB) at a 1 uM concentration.
Outline: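 Isolated guinea pig gallbladder, ligand 1 μM, 30 min at 37 °C; maximal contraction expressed relative to CCK-8 (1 μM) = 100%; values ± 5%.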

[4] = target: T2, Cholecystokinin receptor type A (Homo sapiens, UniProt P32238); assay: In vitro for binding affinity against human cholecystokinin type A receptor.
T2 sequence (P32238 whole entry): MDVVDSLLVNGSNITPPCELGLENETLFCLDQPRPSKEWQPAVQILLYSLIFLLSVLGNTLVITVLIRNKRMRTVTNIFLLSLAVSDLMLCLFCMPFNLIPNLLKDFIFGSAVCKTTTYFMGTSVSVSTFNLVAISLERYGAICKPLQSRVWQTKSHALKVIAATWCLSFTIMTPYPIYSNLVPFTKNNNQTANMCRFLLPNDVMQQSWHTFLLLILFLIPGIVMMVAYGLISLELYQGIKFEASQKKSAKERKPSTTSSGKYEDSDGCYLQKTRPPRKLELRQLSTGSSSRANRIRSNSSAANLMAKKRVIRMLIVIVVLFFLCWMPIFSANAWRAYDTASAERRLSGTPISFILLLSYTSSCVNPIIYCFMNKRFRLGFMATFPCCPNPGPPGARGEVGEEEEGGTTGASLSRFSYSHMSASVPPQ

[5] = test system: Mus musculus; assay: Intraperitoneal dose that produces a half maximal response in mouse gall bladder emptying assay (in vivo); format: functional; conditions: ip
[6] = test system: Mus musculus; assay: Peroral dose that produces a half maximal response in mouse gall bladder emptying assay (in vivo); format: functional; conditions: po
[7] = test system: Mus musculus; assay: maximal response at 1 nmol/kg peroral dose; format: functional
[8] = test system: Mus musculus; assay: Maximal response at 1 nmol/kg intraperitoneal dose; format: functional
[9] = test system: Rattus norvegicus; assay: Maximal response at 0.5 umol/kg intraperitoneal dose; format: functional
[10] = test system: Rattus norvegicus; assay: Anorectic potency in rat was tested and intraperitoneal dose that produces a half maximal response (in vivo); format: functional; conditions: ip
[11] = test system: Mus musculus; assay: Maximal response at 1 nmol/kg peroral dose; format: functional

COc1ccc(N(C(=O)CN2C(=O)C(Cc3[nH]nc4c3CCCC4)C(=O)N(c3ccccc3)c3ccccc32)C(C)C)cc1 (stereo not given)
EC50 [1]: 300 nM | IC50 [2]: 2950 nM | Max [3]: 80% | IC50 [4]: 129 nM

COc1ccc(N(C(=O)CN2C(=O)C(Cc3nsc4ccccc34)C(=O)N(c3ccccc3)c3ccccc32)C(C)C)cc1 (stereo not given)
Max [3]: 30%

COc1ccc(N(C(=O)CN2C(=O)C(Cc3cc(C)[nH]n3)C(=O)N(c3ccccc3)c3ccccc32)C(C)C)cc1 (stereo not given)
Max [3]: 20%

COc1ccc(N(C(=O)CN2C(=O)C(C)(Cc3cn(C)c4ccccc34)C(=O)N(c3ccccc3)c3ccccc32)C(C)C)cc1 (stereo not given)
Max [3]: 40% | IC50 [4]: 17.8 nM

COc1ccccc1N(C(=O)CN1C(=O)C(Cc2n[nH]c3ccccc23)C(=O)N(c2ccccc2)c2ccccc21)C(C)C (stereo not given)
EC50 [1]: 830 nM | IC50 [2]: 129 nM | Max [3]: 40%

COc1ccc(N(C(=O)CN2C(=O)C(C)(Cc3c[nH]c4ccccc34)C(=O)N(c3ccccc3)c3ccccc32)C(C)C)cc1 (stereo not given)
ED50 [5]: 0.0008 µmol/kg | ED50 [6]: 0.38 µmol/kg | Max [7]: 46% | Max [8]: 91%

COc1ccc(N(C(=O)CN2C(=O)C(Cc3cc(-c4ccccc4)[nH]n3)C(=O)N(c3ccccc3)c3ccccc32)C(C)C)cc1 (stereo not given)
Max [3]: 20%

COc1ccc(N(C(=O)CN2C(=O)C(Cc3coc4ccccc34)C(=O)N(c3ccccc3)c3ccccc32)C(C)C)cc1 (stereo not given)
Max [3]: 40%

COc1ccc(N(C(=O)CN2C(=O)C(Cc3n[nH]c4ccc(F)cc34)C(=O)N(c3ccccc3)c3ccccc32)C(C)C)cc1 (stereo not given)
EC50 [1]: 40 nM | IC50 [2]: 2510 nM | Max [3]: 90% | IC50 [4]: 42.7 nM

CSCC[C@H](NC(=O)[C@H](Cc1ccc(OS(=O)(=O)O)cc1)NC(=O)[C@@H](N)CC(=O)O)C(=O)NCC(=O)N[C@@H](Cc1c[nH]c2ccccc12)C(=O)N[C@@H](CCSC)C(=O)N[C@@H](CC(=O)O)C(=O)N[C@@H](Cc1ccccc1)C(N)=O [SINCALIDE]
Max [9]: 95% | ED50 [10]: 0.03 µmol/kg | Max [8]: 95%

CC(C)N(C(=O)CN1C(=O)C(Cc2n[nH]c3ccccc23)C(=O)N(c2ccccc2)c2ccccc21)c1ccc2c(c1)OCO2 (stereo not given)
EC50 [1]: 20 nM | IC50 [2]: 724 nM | Max [3]: 100% | IC50 [4]: 355 nM

COc1ccc(N(C(=O)CN2C(=O)C(Cc3n[nH]c4cccnc34)C(=O)N(c3ccccc3)c3ccccc32)C(C)C)cc1 (stereo not given)
Max [3]: 40%

COc1ccc(N(C(=O)CN2C(=O)C(Cc3c[nH]c4ccccc34)(OC)C(=O)N(c3ccccc3)c3ccccc32)C(C)C)cc1 (stereo not given)
Max [11]: 54% | EC50 [1]: 150 nM | IC50 [2]: 29500 nM | Max [3]: 60% | IC50 [4]: 13.8 nM | Max [8]: 84%

COc1ccc(N(C(=O)CN2C(=O)C(Cc3n[nH]c4cccc(F)c34)C(=O)N(c3ccccc3)c3ccccc32)C(C)C)cc1 (stereo not given)
EC50 [1]: 70 nM | IC50 [2]: 1700 nM | Max [3]: 100% | IC50 [4]: 17.4 nM

COc1ccc(N(C(=O)CN2C(=O)C(Cc3nn(C)c4ccccc34)C(=O)N(c3ccccc3)c3ccccc32)C(C)C)cc1 (stereo not given)
ED50 [5]: 0.0008 µmol/kg | Max [11]: 84% | ED50 [6]: 0.03 µmol/kg | Max [9]: 98% | ED50 [10]: 0.22 µmol/kg | Max [8]: 83%
